# Results taken from ChEMBL document CHEMBL4689842, “EUbOPEN Chemogenomics Library wave 1” (2021).
# Tested on: Fibroblast
# Assay: Multiplex assay against human fibroblast
# Assay type: toxicity, cell-based
# In short: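 With compound added, live cells were imaged on a CQ1 microscope at 37°C and 5% CO2; staining with Hoechst33342, BioTracker Green Microtubule Cytoskeleton Dye, MitoTracker Red and Annexin V Alexa Fluor 680 had been done at seeding. The CellPathfinder machine-learning gating scheme split cells into Hoechst high-intensity objects or normal cells, normal cells into healthy, pyknosed or fragmented nuclei, and pyknosed cells into mitotic or apoptotic. The tubulin, mitochondrial-mass and membrane-permeability phenotypes are per cents of healthy-nucleus cells.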
# [1] = 12 h, 1 µM, compound concentration 1 uM, replicate 1
# [2] = 12 h, 1 µM, compound concentration 1 uM, replicate 2
# [3] = 12 h, 10 µM, compound concentration 10 uM, replicate 1
# [4] = 12 h, 10 µM, compound concentration 10 uM, replicate 2
# [5] = 24 h, 1 µM, compound concentration 1 uM, replicate 1
# [6] = 24 h, 1 µM, compound concentration 1 uM, replicate 2
# [7] = 24 h, 10 µM, compound concentration 10 uM, replicate 1
# [8] = 24 h, 10 µM, compound concentration 10 uM, replicate 2
# [9] = 48 h, 1 µM, compound concentration 1 uM, replicate 1
# [10] = 48 h, 1 µM, compound concentration 1 uM, replicate 2
# [11] = 48 h, 10 µM, compound concentration 10 uM, replicate 1
# [12] = 48 h, 10 µM, compound concentration 10 uM, replicate 2
structure (smiles),measurement,setting,value
CN1CCC[C@@H]1CCO[C@](C)(c1ccccc1)c1ccc(Cl)cc1.O=C(O)/C=C/C(=O)O [CLEMASTINE FUMARATE],Population Apoptotic (%),[1],61%
same,Population Fragmented Nuclei (%),[1],35%
same,Population Healthy Nuclei (%),[1],39%
same,Population Hoechst High Intensity Objects (%),[1],20%
same,Population Membrane Permeable-Phenotype (%),[1],13%
same,Population Mitochondria Different-Phenotype (%),[1],10%
same,Population Mitotic Cells (%),[1],38%
same,Population Normal (%),[1],79%
same,Population Pyknosed Nuclei (%),[1],24%
same,Population Tubulin-Different-Phenotype (%),[1],37%
same,Total Cell Count,[1],92
same,Population Apoptotic (%),[2],50%
same,Population Fragmented Nuclei (%),[2],15%
same,Population Healthy Nuclei (%),[2],76%
same,Population Hoechst High Intensity Objects (%),[2],1%
same,Population Membrane Permeable-Phenotype (%),[2],3%
same,Population Mitochondria Different-Phenotype (%),[2],6%
same,Population Mitotic Cells (%),[2],50%
same,Population Normal (%),[2],98%
same,Population Pyknosed Nuclei (%),[2],7%
same,Population Tubulin-Different-Phenotype (%),[2],3%
same,Total Cell Count,[2],78
same,Population Apoptotic (%),[3],69%
same,Population Fragmented Nuclei (%),[3],26%
same,Population Healthy Nuclei (%),[3],43%
same,Population Hoechst High Intensity Objects (%),[3],10%
same,Population Membrane Permeable-Phenotype (%),[3],11%
same,Population Mitochondria Different-Phenotype (%),[3],49%
same,Population Mitotic Cells (%),[3],30%
same,Population Normal (%),[3],90%
same,Population Pyknosed Nuclei (%),[3],29%
same,Population Tubulin-Different-Phenotype (%),[3],77%
same,Total Cell Count,[3],160
same,Population Apoptotic (%),[4],85%
same,Population Fragmented Nuclei (%),[4],19%
same,Population Healthy Nuclei (%),[4],41%
same,Population Hoechst High Intensity Objects (%),[4],21%
same,Population Membrane Permeable-Phenotype (%),[4],6%
same,Population Mitochondria Different-Phenotype (%),[4],86%
same,Population Mitotic Cells (%),[4],14%
same,Population Normal (%),[4],78%
same,Population Pyknosed Nuclei (%),[4],38%
same,Population Tubulin-Different-Phenotype (%),[4],40%
same,Total Cell Count,[4],46
same,Population Apoptotic (%),[5],63%
same,Population Fragmented Nuclei (%),[5],36%
same,Population Healthy Nuclei (%),[5],50%
same,Population Hoechst High Intensity Objects (%),[5],32%
same,Population Membrane Permeable-Phenotype (%),[5],20%
same,Population Mitochondria Different-Phenotype (%),[5],17%
same,Population Mitotic Cells (%),[5],36%
same,Population Normal (%),[5],67%
same,Population Pyknosed Nuclei (%),[5],13%
same,Population Tubulin-Different-Phenotype (%),[5],60%
same,Total Cell Count,[5],118
same,Population Apoptotic (%),[6],18%
same,Population Fragmented Nuclei (%),[6],14%
same,Population Healthy Nuclei (%),[6],70%
same,Population Hoechst High Intensity Objects (%),[6],0%
same,Population Membrane Permeable-Phenotype (%),[6],5%
same,Population Mitochondria Different-Phenotype (%),[6],13%
same,Population Mitotic Cells (%),[6],81%
same,Population Normal (%),[6],99%
same,Population Pyknosed Nuclei (%),[6],15%
same,Population Tubulin-Different-Phenotype (%),[6],6%
same,Total Cell Count,[6],107
same,Population Apoptotic (%),[7],78%
same,Population Fragmented Nuclei (%),[7],34%
same,Population Healthy Nuclei (%),[7],48%
same,Population Hoechst High Intensity Objects (%),[7],16%
same,Population Membrane Permeable-Phenotype (%),[7],9%
same,Population Mitochondria Different-Phenotype (%),[7],76%
same,Population Mitotic Cells (%),[7],21%
same,Population Normal (%),[7],83%
same,Population Pyknosed Nuclei (%),[7],17%
same,Population Tubulin-Different-Phenotype (%),[7],85%
same,Total Cell Count,[7],190
same,Population Apoptotic (%),[8],76%
same,Population Fragmented Nuclei (%),[8],21%
same,Population Healthy Nuclei (%),[8],36%
same,Population Hoechst High Intensity Objects (%),[8],12%
same,Population Membrane Permeable-Phenotype (%),[8],26%
same,Population Mitochondria Different-Phenotype (%),[8],86%
same,Population Mitotic Cells (%),[8],23%
same,Population Normal (%),[8],87%
same,Population Pyknosed Nuclei (%),[8],41%
same,Population Tubulin-Different-Phenotype (%),[8],26%
same,Total Cell Count,[8],47
same,Population Apoptotic (%),[9],50%
same,Population Fragmented Nuclei (%),[9],46%
same,Population Healthy Nuclei (%),[9],45%
same,Population Hoechst High Intensity Objects (%),[9],27%
same,Population Membrane Permeable-Phenotype (%),[9],24%
same,Population Mitochondria Different-Phenotype (%),[9],2%
same,Population Mitotic Cells (%),[9],50%
same,Population Normal (%),[9],72%
same,Population Pyknosed Nuclei (%),[9],8%
same,Population Tubulin-Different-Phenotype (%),[9],42%
same,Total Cell Count,[9],136
same,Population Apoptotic (%),[10],0%
same,Population Fragmented Nuclei (%),[10],48%
same,Population Healthy Nuclei (%),[10],51%
same,Population Hoechst High Intensity Objects (%),[10],16%
same,Population Membrane Permeable-Phenotype (%),[10],11%
same,Population Mitochondria Different-Phenotype (%),[10],14%
same,Population Mitotic Cells (%),[10],0%
same,Population Normal (%),[10],83%
same,Population Pyknosed Nuclei (%),[10],0%
same,Population Tubulin-Different-Phenotype (%),[10],50%
same,Total Cell Count,[10],97
same,Population Apoptotic (%),[11],78%
same,Population Fragmented Nuclei (%),[11],38%
same,Population Healthy Nuclei (%),[11],45%
same,Population Hoechst High Intensity Objects (%),[11],24%
same,Population Membrane Permeable-Phenotype (%),[11],8%
same,Population Mitochondria Different-Phenotype (%),[11],72%
same,Population Mitotic Cells (%),[11],21%
same,Population Normal (%),[11],75%
same,Population Pyknosed Nuclei (%),[11],15%
same,Population Tubulin-Different-Phenotype (%),[11],83%
same,Total Cell Count,[11],197
same,Population Apoptotic (%),[12],75%
same,Population Fragmented Nuclei (%),[12],47%
same,Population Healthy Nuclei (%),[12],50%
same,Population Membrane Permeable-Phenotype (%),[12],3%
same,Population Mitochondria Different-Phenotype (%),[12],60%
same,Population Mitotic Cells (%),[12],25%
same,Population Pyknosed Nuclei (%),[12],2%
same,Population Tubulin-Different-Phenotype (%),[12],97%
same,Total Cell Count,[12],258
